From ChEMBL document CHEMBL2203259, “Antioxidant glucosylated caffeoylquinic acid derivatives in the invasive tropical soda apple, Solanum viarum” (J Nat Prod, 2012)
Activity calls are given as the source filed them. The calls are words filed in the database; no cut-off is given here.

How the values were obtained:
Type in all cases: functional
[1] = Antioxidant activity assessed as trolox equivalents of ABTS radical scavenging activity at 5 mins by TEAC assay
How it was run: (§1)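 ABTS•+ scavenging run per an earlier published method. Standard curve built from six 1:2 serial dilutions of a 500 μg/mL stock solution. Activity expressed as Trolox equivalent antioxidant capacity (TEAC), read at 5 min intervals from 0 to 40 min after starting incubation with the radical. Seven technical replicates.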

[2] = Antioxidant activity assessed as trolox equivalents of ABTS radical scavenging activity at 30 mins by TEAC assay; how it was run: as §1
[3] = tested on: Radical scavenging activity; assay: Antioxidant activity assessed as DPPH radical scavenging activity
[4] = Antioxidant activity assessed as trolox equivalents of ABTS radical scavenging activity at 35 mins by TEAC assay; how it was run: as §1
[5] = Antioxidant activity assessed as trolox equivalents of ABTS radical scavenging activity at 20 mins by TEAC assay; how it was run: as §1
[6] = Antioxidant activity assessed as trolox equivalents of ABTS radical scavenging activity at 25 mins by TEAC assay; how it was run: as §1
[7] = Antioxidant activity assessed as trolox equivalents of ABTS radical scavenging activity at 15 mins by TEAC assay; how it was run: as §1
[8] = Antioxidant activity assessed as trolox equivalents of ABTS radical scavenging activity at 40 mins by TEAC assay; how it was run: as §1
[9] = Antioxidant activity assessed as trolox equivalents of ABTS radical scavenging activity at 10 mins by TEAC assay; how it was run: as §1
[10] = Antioxidant activity assessed as trolox equivalents of ABTS radical scavenging activity at 0 min by TEAC assay; how it was run: as §1

With `O=C(/C=C/c1ccc(O[C@@H]2O[C@H](COC(=O)[C@]3(O)C[C@@H](O)[C@@H](O)[C@H](OC(=O)/C=C/c4ccc(O)c(O)c4)C3)[C@@H](O)[C@H](O)[C@H]2O)c(O)c1)O[C@@H]1C[C@](O)(C(=O)O)C[C@@H](O)[C@H]1O` the Activity [1] was 2.71, the Activity [2] was 3.71 and the Activity [3] was “Active”. For the same molecule, the Activity [4] was 3.81, the Activity [5] was 3.64 and the Activity [6] was 3.73. It also gave an Activity [7] of 3.18, an Activity [8] of 3.89 and an Activity [9] of 3.01. For the same molecule, the Activity [10] was 1.51.

With `O=C(/C=C/c1ccc(O)c(O)c1)O[C@@H]1C[C@](O)(C(=O)O)C[C@@H](O)[C@H]1O` the Activity [1] was 1.61, the Activity [2] was 2.42 and the Activity [3] was “Active”. The Activity [4] was 2.5, the Activity [5] was 2.26 and the Activity [6] was 2.49. For the same molecule, the Activity [7] was 2.1, the Activity [8] was 2.56 and the Activity [9] was 1.85. It also gave an Activity [10] of -0.31.

For `O=C(O)CC(=O)O[C@@H]1C[C@@](O)(C(=O)O)C[C@@H](OC(=O)/C=C/c2ccc(O[C@@H]3O[C@H](COC(=O)[C@]4(O)C[C@@H](O)[C@@H](O)[C@H](OC(=O)/C=C/c5ccc(O)c(O)c5)C4)[C@@H](O)[C@H](O)[C@H]3O)c(O)c2)[C@@H]1O`, the Activity [1] was 1.61, the Activity [2] was 2.42 and the Activity [3] was “Active”. It also gave an Activity [4] of 2.5, an Activity [5] of 2.26 and an Activity [6] of 2.49. It also gave an Activity [7] of 2.1, an Activity [8] of 2.56 and an Activity [9] of 1.85. For the same molecule, the Activity [10] was -0.31.
